Reference: paper PMC10586084 (Journal of Enzyme Inhibition and Medicinal Chemistry, 2023)
pKi: −log10 of the molar value. Values joined by “and” are separate entries in the source; they are usually repeats but may differ in a detail not shown here. Equal values may be shown once.

Key:
[1] = system: HuTuP192 primary glioblastoma cells; assay: cell proliferation analysis; format: cell-based, human; conditions: 72 h; for effect of combination on the effect of TMZ: compound 10 µM + TMZ 500 µM, HuTuP192
[2] = molecular target: hCA II (Homo sapiens, UniProt P00918); assay: stopped-flow CO2 hydrase assay, hCA II; format: biochemical; conditions: stopped flow technique, mean from three assays
[3] = molecular target: hCA XII (Homo sapiens, UniProt O43570); assay: stopped-flow CO2 hydrase assay, hCA XII; format: biochemical; conditions: for pKi: KI hCA XII, stopped flow technique, mean from three assays; for Selectivity index I/XII: ratio KI hCA I / KI hCA XII; for Selectivity index II/XII: ratio KI hCA II / KI hCA XII; for Selectivity index IV/XII: ratio KI hCA IV / KI hCA XII
hCA XII, sequence (O43570 25-354): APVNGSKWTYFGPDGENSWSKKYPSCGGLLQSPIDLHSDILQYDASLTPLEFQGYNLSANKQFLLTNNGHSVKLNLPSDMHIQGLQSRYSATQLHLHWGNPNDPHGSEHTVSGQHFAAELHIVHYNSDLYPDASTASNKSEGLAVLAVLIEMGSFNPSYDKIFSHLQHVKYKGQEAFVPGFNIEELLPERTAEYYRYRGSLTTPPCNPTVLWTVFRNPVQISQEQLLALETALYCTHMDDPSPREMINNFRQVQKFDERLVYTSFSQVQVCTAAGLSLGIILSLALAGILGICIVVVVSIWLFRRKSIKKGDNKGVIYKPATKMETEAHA

[4] = cytotoxicity in resting peripheral blood lymphocytes; format: cell-based; conditions: human
[5] = molecular target: hCA I (Homo sapiens, UniProt P00915); assay: stopped-flow CO2 hydrase assay, hCA I; format: biochemical; conditions: stopped flow technique, mean from three assays
hCA I, sequence (P00915 whole entry): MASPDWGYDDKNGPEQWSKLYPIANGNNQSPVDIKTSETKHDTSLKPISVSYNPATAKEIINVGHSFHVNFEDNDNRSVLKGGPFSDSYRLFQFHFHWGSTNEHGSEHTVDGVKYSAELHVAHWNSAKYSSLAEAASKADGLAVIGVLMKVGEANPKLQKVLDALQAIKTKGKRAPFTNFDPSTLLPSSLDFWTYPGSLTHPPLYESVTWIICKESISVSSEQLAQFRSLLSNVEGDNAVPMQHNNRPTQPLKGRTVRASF

[6] = molecular target: hCA IX (Homo sapiens, UniProt Q16790); assay: biochemical; format: biochemical; conditions: for pKi: KI hCA IX, stopped flow technique, mean from three assays; for Selectivity index I/IX: ratio KI hCA I / KI hCA IX; for Selectivity index II/IX: ratio KI hCA II / KI hCA IX; for Selectivity index IV/IX: ratio KI hCA IV / KI hCA IX
[7] = system: HD-MB03 and DAOY medulloblastoma cell lines; assay: cell proliferation analysis; format: cell-based, human; conditions: 72 h; for effect of combination on efficacy of CDDP in reducing cell viability: compound 10 µM + cis-Pt 1.8 µM, both MB cell lines
[8] = molecular target: hCA IV (Homo sapiens, UniProt P22748); assay: stopped-flow CO2 hydrase assay, hCA IV; format: biochemical; conditions: stopped flow technique, mean from three assays
hCA IV, sequence (P22748 19-284 limits assumed): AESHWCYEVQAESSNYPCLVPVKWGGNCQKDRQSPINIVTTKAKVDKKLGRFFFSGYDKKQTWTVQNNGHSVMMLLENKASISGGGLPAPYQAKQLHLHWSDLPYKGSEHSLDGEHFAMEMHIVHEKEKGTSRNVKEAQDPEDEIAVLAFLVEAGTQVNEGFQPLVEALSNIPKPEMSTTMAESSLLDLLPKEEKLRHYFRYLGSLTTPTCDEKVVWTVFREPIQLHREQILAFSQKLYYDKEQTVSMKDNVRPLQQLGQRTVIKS

[9] = system: HD-MB03 cells; assay: apoptosis assay; format: cell-based, human; conditions: 72 h; for apoptotic cells in combination with cis-Pt: 10 µM + cis-Pt 1.8 µM, HD-MB03, vs single treatments; for induction of apoptosis (apoptotic cells): 10 µM alone, HD-MB03
How it was run: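 HD-MB03 medulloblastoma cells grown in RPMI 1640 with 10% FBS, 1% glutamine and 1% penicillin–streptomycin, kept at 2% O2/5% CO2. Seeded at 10 000 cells/well, treated after 24 h, exposed 72 h. Stained 15 min in the dark at room temperature with Annexin V–FITC (FL1, 525 nm/40) and PI (FL3, 620 nm/20). Whole population analysed by flow cytometry. Mean ± SE, three independent experiments.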

[10] = system: HuTuP108 primary glioblastoma cells; assay: cell proliferation analysis; format: cell-based, human; conditions: 72 h; for effect of combination on the effect of TMZ: compound 10 µM + TMZ 500 µM
[11] = system: HuTuP108 GBM primary cells; assay: apoptosis assay; format: cell-based, human; conditions: 72 h; for apoptotic cells in combination with TMZ: 10 µM + TMZ 500 µM, HuTuP108, vs single treatments; for induction of apoptosis: 10 µM alone, HuTuP108
How it was run: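 Patient-derived primary glioblastoma cells on fibronectin-coated plates in DMEM/F12 with 10% BIT9500, 20 ng/mL bFGF and 20 ng/mL EGF, held at 2% O2/5% CO2. Seeded at 10 000 cells/well, dosed 24 h later for 72 h. Annexin V–FITC/PI staining for 15 min in the dark at room temperature, then flow cytometry (FL1 525 nm/40, FL3 620 nm/20) on the whole population. Mean ± SE of three independent experiments.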

| Compound | pKi [2] | pKi [3] | Selectivity index I/XII [3] | Selectivity index II/XII [3] | Selectivity index IV/XII [3] | pKi [5] | pKi [6] | Selectivity index I/IX [6] | Selectivity index II/IX [6] | Selectivity index IV/IX [6] | pKi [8] | GI50 at 72 h [4] [nM] | other results |
| --- | --- | --- | --- | --- | --- | --- | --- | --- | --- | --- | --- | --- | --- |
| NS(=O)(=O)c1ccc(Nc2nc3nccc(-c4c(F)ccc(F)c4F)n3n2)cc1 [Compound 1j, 4-((7-(2,3,6-Trifluorophenyl)-[1,2,4]triazolo[1,5-a]pyrimidin-2-yl)amino)benzenesulfonamide] | 7.86 | 8.27 | 91.9 | 2.6 | 123 | 6.30 | 8.07 | 57.7 | 1.6 | 77.0 | 6.18 | > 10000 | apoptotic cells in combination with cis-Pt [9]: significant increase in the percentage of apoptotic cells; induction of apoptosis (apoptotic cells) [9]: about 25%; effect of combination on the effect of TMZ [1]: did not significantly improve the effect of TMZ; effect of combination on the effect of TMZ [10]: did not significantly improve the effect of TMZ; apoptotic cells in combination with TMZ [11]: significant increase in the percentage of apoptotic cells; induction of apoptosis [11]: ineffective; effect of combination on efficacy of CDDP in reducing cell viability [7]: significantly improved the efficacy of CDDP |
| [NH2][Pt]([NH2])([Cl])[Cl] [CDDP, cisplatin, reference compound] | – | – | – | – | – | – | – | – | – | – | – | – | viability reduction by CDDP alone ([7]; CDDP concentration used for combination (cis-Pt 1.8 µM)): around 50% |
| COc1ccccc1-c1ccnc2nc(Nc3ccc(S(N)(=O)=O)cc3)nn12 [Compound 1y, 4-((7-(2-Methoxyphenyl)-[1,2,4]triazolo[1,5-a]pyrimidin-2-yl)amino)benzenesulfonamide] | 7.14 | 7.50 | 69.5 | 2.3 | 200 | 5.66 | 7.96 | 200 | 6.6 | 575 | 5.20 | > 10000 | effect of combination on the effect of TMZ [1]: did not significantly improve the effect of TMZ; effect of combination on the effect of TMZ [10]: did not significantly improve the effect of TMZ |
| NS(=O)(=O)c1ccc(Nc2nc3nccc(-c4ccc(I)cc4)n3n2)cc1 [Compound 1p, 4-((7-(4-Iodophenyl)-[1,2,4]triazolo[1,5-a]pyrimidin-2-yl)amino)benzenesulfonamide] | 6.25 | 7.41 | 196 | 14.3 | 227 | 5.12 | 7.02 | 79.7 | 5.8 | 92.5 | 5.05 | – | – |
| Cn1nnc2c(C(N)=O)ncn2c1=O [TMZ, temozolomide, reference compound] | – | – | – | – | – | – | – | – | – | – | – | – | response of cells to TMZ ([10]; TMZ 500 µM): resistant |
| NS(=O)(=O)c1ccc(NC(=O)Nc2ccc(F)cc2)cc1 [SLC-0111, reference compound] | – | – | – | – | – | – | – | – | – | – | – | > 10000 | apoptotic cells in combination with cis-Pt [9]: did not cause any increase in cytotoxicity; induction of apoptosis (apoptotic cells) [9]: did not significantly induce apoptosis; apoptotic cells in combination with TMZ [11]: did not cause any increase in cytotoxicity; induction of apoptosis [11]: did not significantly induce apoptosis |

Continued by rising pKi [3], values first:

| pKi [2] | pKi [3] | Selectivity index I/XII [3] | Selectivity index II/XII [3] | Selectivity index IV/XII [3] | pKi [5] | pKi [6] | Selectivity index I/IX [6] | Selectivity index II/IX [6] | Selectivity index IV/IX [6] | pKi [8] | Compound | GI50 at 72 h [4] [nM] | other results |
| --- | --- | --- | --- | --- | --- | --- | --- | --- | --- | --- | --- | --- | --- |
| 6.88 | 7.10 | 117 | 1.7 | 55.1 | 5.04 | 7.42 | 241 | 3.5 | 114 | 5.36 | NS(=O)(=O)c1ccc(Nc2nc3nccc(-c4cccc(Br)c4)n3n2)cc1 [Compound 1o, 4-((7-(3-Bromophenyl)-[1,2,4]triazolo[1,5-a]pyrimidin-2-yl)amino)benzenesulfonamide] | – | – |
| 6.70 | 7.24 | 57.8 | 3.4 | 89.6 | 5.47 | 7.28 | 63.8 | 3.8 | 98.9 | 5.28 | NS(=O)(=O)c1ccc(Nc2nc3nccc(-c4ccc(Br)cc4)n3n2)cc1 [Compound 1n, 4-((7-(4-Bromophenyl)-[1,2,4]triazolo[1,5-a]pyrimidin-2-yl)amino)benzenesulfonamide] | – | – |
| 7.06 | 7.38 | 102 | 2.0 | 77.4 | 5.37 | 7.16 | 61.8 | 1.2 | 46.9 | 5.49 | NS(=O)(=O)c1ccc(Nc2nc3nccc(-c4ccc([N+](=O)[O-])cc4)n3n2)cc1 [Compound 1q, 4-((7-(4-Nitrophenyl)-[1,2,4]triazolo[1,5-a]pyrimidin-2-yl)amino)benzenesulfonamide] | – | – |
| 7.37 | 7.52 | 88.1 | 1.4 | 290 | 5.57 | 8.33 | 570 | 9.1 | 1877 | 5.05 | Cc1ccccc1-c1ccnc2nc(Nc3ccc(S(N)(=O)=O)cc3)nn12 [Compound 1v, 4-((7-(o-Tolyl)-[1,2,4]triazolo[1,5-a]pyrimidin-2-yl)amino)benzenesulfonamide] | – | – |
| 7.75 | 7.65 | 33 | 0.8 | 31.2 | 6.13 | 7.66 | 33.9 | 0.8 | 32.1 | 6.15 | NS(=O)(=O)c1ccc(Nc2nc3nccc(-c4c(F)cccc4F)n3n2)cc1 [Compound 1i, 4-((7-(2,6-Difluorophenyl)-[1,2,4]triazolo[1,5-a]pyrimidin-2-yl)amino)benzenesulfonamide] | – | – |
| 6.81 | 7.77 | 541 | 9.2 | 384 | 5.04 | 7.83 | 618 | 10 and 10.5 | 438 | 5.19 | NS(=O)(=O)c1ccc(Nc2nc3nccc(-c4ccccc4Cl)n3n2)cc1 [Compound 1m, 4-((7-(2-Chlorophenyl)-[1,2,4]triazolo[1,5-a]pyrimidin-2-yl)amino)benzenesulfonamide] | > 10000 | effect of combination on the effect of TMZ [1]: did not significantly improve the effect of TMZ; effect of combination on the effect of TMZ [10]: did not significantly improve the effect of TMZ; effect of combination on efficacy of CDDP in reducing cell viability [7]: significantly improved the efficacy of CDDP |
| 7.47 | 7.90 | 84.5 | 2.7 | 44.8 | 5.98 | 8.29 | 207 | 6.6 | 110 | 6.25 | COc1cccc(-c2ccnc3nc(Nc4ccc(S(N)(=O)=O)cc4)nn23)c1 [Compound 1x, 4-((7-(3-Methoxyphenyl)-[1,2,4]triazolo[1,5-a]pyrimidin-2-yl)amino)benzenesulfonamide] | > 10000 | decrease in viability ([1]; 10 µM, HuTuP192, hypoxic conditions): most potent; effect of combination on efficacy of CDDP in reducing cell viability [7]: significantly improved the efficacy of CDDP |
